# A3G deaminase: APOBEC3G (human) deaminase inhibition; 330,000 compounds, 0.28% hits; inhibition, % at 20 µM; recombinant A3G, ssDNA deamination FAM/TAMRA fluorescence; Q9HC16;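 active means inhibition of at least 40% at 20 µM, with no more than 30% in the related APOBEC3A deaminase screen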;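 further: plate controls were DMSO wells with A3G for no effect and wells lacking A3G enzyme for full effect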
# Target sequence (Q9HC16 whole entry, looked up): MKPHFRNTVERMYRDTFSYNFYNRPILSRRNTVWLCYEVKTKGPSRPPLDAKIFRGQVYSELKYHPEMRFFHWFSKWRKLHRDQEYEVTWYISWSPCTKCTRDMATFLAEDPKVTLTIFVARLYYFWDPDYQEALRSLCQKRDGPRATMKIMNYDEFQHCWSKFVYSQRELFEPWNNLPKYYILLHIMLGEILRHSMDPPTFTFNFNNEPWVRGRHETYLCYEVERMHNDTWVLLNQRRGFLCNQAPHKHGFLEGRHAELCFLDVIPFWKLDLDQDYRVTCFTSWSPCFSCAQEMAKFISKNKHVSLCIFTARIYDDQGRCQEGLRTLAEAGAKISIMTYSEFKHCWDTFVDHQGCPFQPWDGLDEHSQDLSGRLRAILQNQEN
# APOBEC3A inh: human APOBEC3A DNA deaminase inhibition. inhibition, % at 20 µM. recombinant A3A, FAM/TAMRA ssDNA deamination fluorescence. 330,000 compounds, 0.41% hits. P31941;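 active means at least 40% inhibition at 20 µM here, with at most 30% in a related deaminase screen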;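 further: plate controls were A3A with DMSO for no effect and wells lacking A3A enzyme for full effect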
# pCIP destab: lowers stability of the mouse p/CIP coactivator protein | Q05BA5 | F442A p/CIP-EGFP cells, EGFP fluorescence, 16 h | decrease of EGFP signal, % at 10 µM | 290,000 compounds, 0.01% hits | AID 1984;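 active means EGFP signal decrease of at least 30% at 10 µM or well 3 SD below plate mean, unless failing retest; inactive means the rest, including hits failing retest or dose response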
# PHOSPHO1 block: PHOSPHO1 (human) inhibition | AID 1565 | recombinant PHOSPHO1, absorbance phosphatase assay | 290,000 compounds, 1.1% hits | Q8TCT1 | inhibition, % at 13.3 µM; in the data active means inhibition above about 60%
# Target sequence (Q8TCT1 whole entry, looked up): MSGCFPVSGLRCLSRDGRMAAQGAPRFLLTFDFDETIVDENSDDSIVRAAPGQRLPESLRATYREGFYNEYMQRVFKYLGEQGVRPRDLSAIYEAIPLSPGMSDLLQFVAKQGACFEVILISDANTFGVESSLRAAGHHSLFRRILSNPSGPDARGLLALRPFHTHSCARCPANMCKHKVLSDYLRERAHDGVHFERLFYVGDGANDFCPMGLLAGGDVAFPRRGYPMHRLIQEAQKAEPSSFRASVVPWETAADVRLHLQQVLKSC
# TbMetRS inhib: blocks T. brucei methionyl-tRNA synthetase activity | 360,000 compounds, 0.4% hits | purified T. brucei MetRS, ATP depletion, Kinase-Glo luminescence | inhibition, % at 11.9 µM;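 active means inhibition above a per-plate cutoff of the control wells' mean inhibition plus 3 SD, cut at about 5.5% in these data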;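 further: 0% = DMSO wells median and 100% = median of wells with control inhibitor compound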
#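 Material: T. brucei methionyl-tRNA synthetase, purified; reagent: substrates ATP, L-methionine and bulk Escherichia coli tRNA; dosing: 11.9 µM single point; timing: 15 min plus 2 h at 25 °C; detection: luminescence of leftover ATP; evaluation: % inhibition; control set: DMSO-only wells as low control; replicates: singlicate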
# Numbers without * were called inactive; / = no result given. Most compounds without a hit are left out; they make up all but 1.8% or so of the library.
SMILES,A3G deaminase,APOBEC3A inh,pCIP destab,PHOSPHO1 block,TbMetRS inhib
O=C(c1ccc(-n2cncn2)c([N+](=O)[O-])c1)N1CCN(S(=O)(=O)c2ccccc2Br)CC1,-10.5,-1.1,/,/,1.2
CCCCCNC(=O)CC1Nc2c3ccccc3nc(=S)n2C1=O (stereo not given),10.9,-0.9,-7.0,65.1*,-1.2
Cc1cccnc1NCc1ccc(O)c2ncccc12,-9.9,0.6,-0.9,77.7*,-0.5
S=c1[nH]ccc2ccccc12,/,/,/,/,-0.3
CC(C)c1cc(=O)oc2c3c4c(cc12)CCCN4CCC3,0.3,2.3,3.5,89.7*,0.1
Cc1c(Cl)cccc1NC(=O)CNC(=O)c1ccc(F)cc1,-5.7,-2.1,-5.9,-11.7,0.0
Oc1ccc(CN2CCCc3ccccc32)c2cccnc12,2.1,-0.7,4.9,74.4*,-0.6
COc1ccc(NC(=S)Nc2cc(-c3ccccc3)[nH]n2)cc1Cl,2.5,2.2,-2.5,69.2*,-0.2
Cc1nn(CCc2n[nH]c(=S)n2C)c(C)c1Br,17.7,-5.3,6.3,85.0*,-0.5
COc1ccc(CCC(=O)Nc2nc3ccccc3[nH]2)cc1,-3.5,-1.7,-6.1,13.9,0.7
CCCCn1c(N)c(N(Cc2ccccc2OC)C(=O)C(C)Oc2ccc(F)cc2)c(=O)[nH]c1=O (stereo not given),-9.0,0.8,/,/,-0.3
COc1cccc(/C=C/C(=O)OCC(=O)NC2CC2)c1OC,-7.8,-4.1,/,/,-0.1
CCCCNC(=O)CCCCn1c(=S)[nH]c2c([nH]c3ccc(OC)cc32)c1=O,-5.4,2.2,11.1,-41.5,0.1
COc1ccc(C(=O)NC2CCCc3c2cnn3-c2cccc(C)c2C)o1 (stereo not given),-6.6,-6.5,-8.2,64.0*,-0.6
C/C(N)=C(/C#N)C(=O)COC(=O)c1ccccc1Oc1ccccc1,-8.8,-0.3,-12.6,34.1,-0.2
CC(=O)Nc1ccc(Sc2ncccc2C(=O)Nc2ccc(F)cc2)cn1,-6.4,-9.8,7.9,62.0*,0.4
CC(C)C(NC(=O)CN1C(=O)c2ccccc2C1=O)c1ccccc1 (stereo not given),-3.5,-1.2,5.7,44.8,-1.0
CCOc1ccccc1NC(=S)N(CCC(C)C)C1CCN(C(C)=O)CC1,-3.2,-1.0,-11.1,37.9,-0.9
COc1ccc(-c2n[nH]c(=S)o2)c(OC)c1,-1.0,-5.0,2.7,102.7*,-0.5
CC(=O)Nc1nc(=S)n(-c2ccccc2)[nH]1,31.7,-3.7,-5.7,96.1*,-0.4
COc1ccccc1Cc1nc2ccccc2n1S(=O)(=O)c1ccc(Cl)cc1,-9.4,-4.0,3.2,13.4,1.1
FC(F)(F)c1cc(Oc2ccc(Cl)cc2)nc(-c2ccccn2)n1,-2.4,0.1,2.8,72.8*,-0.4
O=C(Nc1cc(Cl)ccc1-n1cncn1)c1cc(S(=O)(=O)N2CCOCC2)ccc1F,-2.9,-1.7,-11.0,31.8,-0.4
O=C(C1=C[C@@H](c2ccccc2)C[C@@H](OCc2ccc(CO)cc2)O1)N1CCCCCCC1,-7.4,3.3,-15.2,31.7,-0.2
CCOC(=O)CN=C1CC(C)(C)CC2=C1Sc1ncnc(N(C)C)c1N2,8.8,0.1,7.5,96.8*,-0.7
SMILES,A3G deaminase,APOBEC3A inh,pCIP destab,PHOSPHO1 block,TbMetRS inhib
COC(=O)C1=C(C)N(Cc2ccccc2)C(=S)N[C@H]1c1ccc(Br)cc1,-6.2,1.6,/,/,0.5
Cn1cccc1CC(=O)N/N=C/c1ccc(Cl)c([N+](=O)[O-])c1,0.1,-4.1,6.8,38.3,-0.2
O=C(O)c1ccc(N2CCOCC2)c(N2C(=O)C3C4C=CC(C4)C3C2=O)c1 (stereo not given),1.5,2.1,-0.6,61.8*,-0.2
NC(=S)N1OC[C@@H]2COc3ccc4ccccc4c3[C@@H]21,1.7,-0.6,-2.3,11.2,0.1
COc1ccc(CCn2c(C)cc(C(=O)CSc3nnnn3-c3ccccc3)c2C)cc1,-1.8,2.1,-8.9,71.3*,-0.6
CCC(C)C1/C=C\CC(NC(=O)OCC2c3ccccc3-c3ccccc32)CC(=O)N1Cc1ccccc1 (stereo not given),0.5,-0.2,/,/,-0.8
CC1CN(CC(=O)Nc2ccc([N+](=O)[O-])cc2Br)CC(C)O1 (stereo not given),-3.6,3.8,15.8,16.1,-0.4
COc1ccc2[nH]c3c(=O)n(CCCCC(=O)NCCN4CCCC4)c(=S)[nH]c3c2c1,40.0,-10.9,-13.8,102.0*,-1.1
O=C(Nc1ccc(CSc2ccccc2)cc1)c1ccco1,-8.7,-8.7,-1.5,33.4,-0.2
CC(C)C[C@H](NC(=O)C1CC(=O)N(c2ccc3c(c2)OCO3)C1)C(=O)NC1CCCC1 (stereo not given in full),-4.6,-1.4,-11.7,70.1*,0.3
CC(=O)N1c2ccccc2C2(O)N=C(C)SC12 (stereo not given),45.7*,-1.3,2.7,71.9*,-0.3
Cc1ccc(C)c(S(=O)(=O)Nc2cc(SCC(=O)O)c(O)c3ccccc23)c1,/,/,-7.1,70.9*,0.6
COC(=O)C1=C(C)N(Cc2ccccc2)C(=NCc2ccc3c(c2)OCO3)N[C@H]1c1ccccc1,0.5,30.9,/,/,0.1
CCOC(=O)C1=C(CSc2nc(C)ccc2C#N)OC(N)=C(C#N)C1c1cccc(OC)c1OC (stereo not given),8.1,-5.6,-1.8,76.1*,-0.3
CSCC(O)Cn1ncc2ccccc2c1=O (stereo not given),4.8,-3.2,-9.0,17.7,0.3
Cc1cc(C)c(NC(=O)c2cc3c(nc4sccn43)s2)c(C)c1,-4.9,4.2,-8.6,71.1*,0.5
CC1CCN(C(c2ccc(N(C)C)cc2)c2nnnn2Cc2ccccc2)CC1 (stereo not given),-5.5,-4.7,-2.6,68.8*,-0.7
CCCc1cc(=O)n2nc(N3CCC(C(=O)N4CCN(c5ccc(OC)cc5)CC4)CC3)sc2n1,5.7,-2.5,-29.7,63.6*,-0.1
O=C(CNc1cc(S(=O)(=O)N2CCOCC2)ccc1NCC1CCCO1)Nc1ccc(F)c(F)c1 (stereo not given),2.0,0.5,-20.7,41.4,8.5*
Cc1nn(CCCC(=O)Nc2nccs2)c(C)c1[N+](=O)[O-],1.1,0.9,1.3,-9.9,0.3
CCN(CC)C(=O)C1=C(C)N(Cc2ccccc2)C(=O)C(CC(=O)NCCc2ccccn2)C1 (stereo not given),/,/,/,/,0.8
COc1ccc(NC(=O)C(NC(C)=O)C(=O)NCc2ccc(F)cc2)cc1 (stereo not given),-4.7,-5.2,2.0,44.8,2.5
Nc1c(C(=O)c2ccccc2)sc2nsc(SCCN3CCOCC3)c12,-17.5,-4.0,-4.6,60.8*,0.5
COc1cc(NC(=O)c2cccnc2)c(Cl)cc1NC(=O)c1ccc(Cl)cc1,1.5,2.1,-2.0,27.6,0.0
CCOC(=O)C1=C(CSc2nc(-c3ccncc3)ccc2C#N)OC(N)=C(C#N)C1c1ccc(OC)cc1 (stereo not given),-3.1,-4.1,-44.2,14.5,-0.9
COC(=O)c1sccc1NC(=O)Nc1cccc(C)c1C,-6.7,-2.3,-1.6,61.0*,-0.2
